From ChEMBL document CHEMBL3526115, “Differences in the pharmacokinetics of 4-amino-3-chlorophenyl hydrogen sulfate, a metabolite of resatorvid, in rats and dogs” (Drug Metab Dispos, 2012)

Tests used:
[1] = Ratio of drug level in kidney to plasma in Crj:CD(SD)IGS rat at 0.25 mg/hr, iv administered as continuous infusion by HPLC-based liquid scintillation counting analysis; type: ADME, organism-based
In short: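 Rats received [14C]M-III in saline by continuous jugular-vein infusion for 4 h (0.5 mg/rat/h per methods; 0.25 mg/h in legend), then aortic blood and kidneys were collected. Dogs received a 0.5 mg/kg iv bolus, with blood and kidneys (cortex and medulla separated) collected at 24 h. 14C was measured in tissue homogenates and plasma as a tissue/plasma ratio. Rat n = 3, dog n = 2.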

[2] = Elimination rate constant in Crj:CD(SD)IGS rat at 0.5 mg/kg, iv administered as bolus dose by HPLC-based liquid scintillation counting analysis; type: ADME, organism-based; design: dose 0.5 mg/kg, route intravenous; conditions: in vivo
In short: (§1)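 [14C]M-III in saline given as a single iv bolus at 0.5 mg/kg to male rats (tail-vein blood, 5 min–24 h) or male beagle dogs (cephalic-vein blood, 5 min–168 h). Heparinized plasma counted for radioactivity; M-III quantified by HPLC with fraction collection and liquid scintillation counting. C5 min read directly; terminal t1/2 by linear regression, kel = ln2/t1/2, Vd = dose/back-extrapolated C0, CLtot = dose/AUCinf. Mean ± S.D., n = 3.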

[3] = Drug uptake in Beagle dog plasma at 0.5 mg/kg, iv administered as bolus dose after 5 mins by HPLC-based liquid scintillation counting analysis; type: ADME, organism-based, Canis lupus familiaris; design: dose 0.5 mg/kg, route intravenous; in short: as §1
[4] = In vitro plasma protein binding in rat at 0.5 ug/ml by ultrafiltration method; type: ADME, cell-free; conditions: read-out: PPB (converted)
In short: (§2)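 [14C]M-III in saline was added to rat or dog plasma at final 0.5, 5 and 50 µg/ml. Plasma was ultrafiltered by centrifugation at 1500g and 37°C for 10 min, and 14C was measured in plasma and filtrate. Mean ± S.D., n = 3.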

[5] = In vitro plasma protein binding in rat at 5 ug/ml by ultrafiltration method; type: ADME, cell-free; conditions: read-out: PPB (converted); in short: as §2
[6] = In vitro plasma protein binding in dog at 0.5 ug/ml by ultrafiltration method; type: ADME, cell-free, Canis lupus familiaris; conditions: read-out: PPB (converted); in short: as §2
[7] = In vitro plasma protein binding in dog at 50 ug/ml by ultrafiltration method; type: ADME, cell-free, Canis lupus familiaris; conditions: read-out: PPB (converted); in short: as §2
[8] = In vivo plasma protein binding in Beagle dog at 0.5 mg/kg, iv administered as bolus dose by ultrafiltration method; type: ADME, organism-based, Canis lupus familiaris; design: dose 0.5 mg/kg, route intravenous; conditions: read-out: PPB (converted)
In short: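 Plasma was taken from beagle dogs 24 h after a 0.5 mg/kg iv bolus of [14C]M-III (cephalic vein). Binding was determined by ultrafiltration (1500g, 37°C, 10 min), with 14C measured in plasma and filtrate.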

Plasma = test: Plasma concentration in Crj:CD(SD)IGS rat at 0.125 mg/hr, iv administered as continuous infusion by HPLC based liquid scintillation counting analysis; type: ADME, organism-based; conditions: in vivo
In short: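 Rats were continuously infused iv with [14C]M-III at 0.125 mg/rat/h, plus probenecid (4.7, 9.4, 18.6 mg/rat/h) or vehicle. Femoral-artery blood was taken at 0.5, 1, 2, 3 and 4 h, with terminal aortic blood at 5 h. Plasma radioactivity was measured, with probenecid quantified by HPLC-UV at 240 nm against spiked-plasma calibration from 0.1 to 100 µg/ml.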

[9] = Drug excretion in Crj:CD(SD)IGS rat urine assessed as excretion ratio of [14C] at 0.5 mg/kg, iv administered as bolus dose measured from 0 to 24 hrs by HPLC-based liquid scintillation counting analysis; type: ADME, organism-based; design: dose 0.5 mg/kg, route intravenous; conditions: in vivo
In short: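 Male rats in metabolic cages with urine/feces separator, or beagle dogs, after a 0.5 mg/kg iv bolus of [14C]M-III in saline. Radioactivity in urine and feces collected 0–24 h (rats) or 0–168 h (dogs) was counted and expressed as percent of dose. Mean ± S.D., n = 3.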

[10] = Drug recovery in Crj:CD(SD)IGS rat urine at 0.5 mg/kg, iv administered as bolus dose measured from 0 to 24 hrs by HPLC analysis; type: ADME, organism-based; design: dose 0.5 mg/kg, route intravenous; conditions: read-out: Drug recovery
In short: (§3)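 After a 0.5 mg/kg iv bolus of [14C]M-III, urine was collected 0–24 h (rat) or 0–168 h (dog) and injected directly onto HPLC with fraction collection and scintillation counting. M-III in urine was derived from the urinary 14C excretion ratio and the [14C]M-III composition. CLrenal = urinary M-III amount / AUC0–24 h (rat) or AUC0–168 h (dog). Unbound CLrenal = CLrenal / free fraction.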

[11] = Renal clearance in Crj:CD(SD)IGS rat at 0.5 mg/kg, iv administered as bolus dose measured from 0 to 24 hrs by HPLC-based liquid scintillation counting analysis; type: ADME, organism-based, Kidney; design: dose 0.5 mg/kg, route intravenous; conditions: in vivo; in short: as §3
[12] = Drug uptake in Crj:CD(SD)IGS rat plasma at 0.5 mg/kg, iv administered as bolus dose after 5 mins by HPLC-based liquid scintillation counting analysis; type: ADME, organism-based; design: dose 0.5 mg/kg, route intravenous; in short: as §1
[13] = Total body clearance in Crj:CD(SD)IGS rat at 0.125 mg/hr, iv administered as continuous infusion by HPLC based liquid scintillation counting analysis; type: ADME, organism-based; conditions: in vivo
In short: (§4)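 Rats received a continuous iv infusion of [14C]M-III at 0.125 mg/rat/h, with probenecid co-infused at 16, 31 or 62 mg/h/kg or vehicle alone, for 5 h. Arterial plasma was sampled during infusion. CLtot = infusion rate / steady-state plasma M-III (120–180 min). Unbound fraction was measured by ultrafiltration of 5-h plasma (10,000 MWCO, 1500g, 37°C, 10 min). CLint = CLtot / unbound ratio.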

[14] = Total body clearance in Crj:CD(SD)IGS rat at 0.125 mg/hr, iv administered as continuous infusion by HPLC based liquid scintillation counting analysis in presence of 31 mg/hr/kg probenecid; type: ADME, organism-based; conditions: in vivo, with probenecid 31 mg/hr/kg; in short: as §4
[15] = Total body clearance in Crj:CD(SD)IGS rat at 0.125 mg/hr, iv administered as continuous infusion by HPLC based liquid scintillation counting analysis in presence of 62 mg/hr/kg probenecid; type: ADME, organism-based; conditions: in vivo, with probenecid 62 mg/hr/kg; in short: as §4
Rattus norvegicus = test: Intrinsic total body clearance in Crj:CD(SD)IGS rat at 0.125 mg/hr, iv administered as continuous infusion by HPLC based liquid scintillation counting analysis in presence of 31 mg/hr/kg probenecid; type: ADME, organism-based; conditions: in vivo; in short: as §4
[16] = In vivo plasma protein binding in Crj:CD(SD)IGS rat at 0.125 mg/hr, iv administered as continuous infusion by ultrafiltration method in presence of 31 mg/hr/kg probenecid; type: ADME, organism-based; conditions: with probenecid 31 mg/hr/kg, read-out: PPB (converted); in short: as §4
[17] = Unbound fraction in Crj:CD(SD)IGS rat plasma at 0.125 mg/hr, iv administered as continuous infusion by ultrafiltration method; type: ADME, organism-based; in short: as §4
[18] = Unbound fraction in Crj:CD(SD)IGS rat plasma at 0.125 mg/hr, iv administered as continuous infusion by ultrafiltration method in presence of 16 mg/hr/kg probenecid; type: ADME, organism-based; conditions: with probenecid 16 mg/hr/kg; in short: as §4
[19] = Unbound fraction in Crj:CD(SD)IGS rat plasma at 0.125 mg/hr, iv administered as continuous infusion by ultrafiltration method in presence of 62 mg/hr/kg probenecid; type: ADME, organism-based; conditions: with probenecid 62 mg/hr/kg (co-administered); in short: as §4

Kp [1]: 3.5 | k el [2]: 5.11e-05 s⁻¹ | concentration at 5 min [3]: 4690 ng/mL | fraction unbound at 0.5 ug/ml [4]: 0.075 | fraction unbound at 5 ug/ml [5]: 0.078 | fraction unbound at 0.5 ug/ml [6]: 0.098 | fraction unbound at 50 ug/ml [7]: 0.154 | fraction unbound [8]: 0.08 | Cp (Plasma): 600 ng/mL | Drug excretion [9]: 84.7% | dose excreted [10]: 76.9% | CL renal [11]: 9.47 mL/min/kg | concentration at 5 min [12]: 2290 ng/mL | clearance [13]: 11.4 mL/min/kg | clearance [14]: 2.35 mL/min/kg | clearance [15]: 1.83 mL/min/kg | CL (Rattus norvegicus): 11.9 mL/min/kg | fraction unbound [16]: 0.197 | fraction unbound [17]: 0.088 | fraction unbound [18]: 0.078 | fraction unbound [19]: 0.184
Compound: N[14c]1[14cH][14cH][14c](OS(=O)(=O)O)[14cH][14c]1Cl
